M4 ag: human M4 muscarinic receptor agonists, primary screen, CHO-K1 cells, Fluo-8 calcium fluorescence. 360,000 tested, 0.14% active. CHO-K1 hM4/Gqi5; vehicle 0%, full acetylcholine response 100%. activation, % at 3 µM. AID 624127, 2012;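 active = activation above the run mean over all test wells plus 3 SD, cut at about 32% in these data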;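 note: peak over basal fluorescence ratio per well then scaled between controls; 0% = DMSO wells and 100% = acetylcholine at EC100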
M4 antag: human M4 muscarinic receptor antagonists, primary screen, CHO cells, Fluo-8 calcium fluorescence. Muscarinic acetylcholine receptor M4 (Homo sapiens), P08173. CHO-hM4 cells, ACh EC80. inhibition, % at 3 µM. 360,000 tested, 0.73% active. AID 624125, 2012;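 active = inhibition above its plate's cutoff, the mean inhibition of sample wells plus 3 SD, cut at about 27% in these data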;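 note: 0% = acetylcholine EC80 with DMSO and 100% = DMSO without agonist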
M5 ag: human M5 muscarinic receptor agonists, primary screen, CHO-K1 cells, Fluo-8 calcium fluorescence; Muscarinic acetylcholine receptor M5 (Homo sapiens), P08912; CHO-K1 hM5 cells; 0% DMSO wells, 100% maximal acetylcholine response; activation, % at 3 µM; 360,000 tested, 0.19% active; AID 624037, 2012;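 active = activation above the run's mean over test compounds plus 3 SD, cut at about 23% in these data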;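 note: signal is peak over basal fluorescence ratio across the kinetic read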
Target sequence (P08912 whole entry, looked up): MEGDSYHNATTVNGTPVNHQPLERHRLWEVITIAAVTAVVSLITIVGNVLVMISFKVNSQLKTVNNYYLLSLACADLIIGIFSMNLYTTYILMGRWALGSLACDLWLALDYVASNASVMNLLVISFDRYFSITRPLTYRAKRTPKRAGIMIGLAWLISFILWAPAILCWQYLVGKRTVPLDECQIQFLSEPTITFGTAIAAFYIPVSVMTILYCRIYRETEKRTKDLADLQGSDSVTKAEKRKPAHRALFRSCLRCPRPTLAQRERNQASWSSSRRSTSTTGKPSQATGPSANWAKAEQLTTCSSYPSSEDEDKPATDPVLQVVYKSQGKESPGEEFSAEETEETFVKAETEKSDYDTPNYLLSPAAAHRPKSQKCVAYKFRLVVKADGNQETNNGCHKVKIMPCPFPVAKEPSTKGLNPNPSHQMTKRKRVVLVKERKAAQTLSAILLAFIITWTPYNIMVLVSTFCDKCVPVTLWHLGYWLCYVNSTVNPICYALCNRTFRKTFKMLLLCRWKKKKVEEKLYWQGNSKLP
CHRM4 PAM: human M4 muscarinic receptor positive allosteric modulators, primary screen, CHO-K1 cells, Fluo-8 calcium fluorescence; Muscarinic acetylcholine receptor M4 (Homo sapiens), P08173; CHO-K1 hM4/Gqi5, ACh EC20; 0% = ACh EC20, 100% = maximal ACh; activation, % at 3 µM; 360,000 tested, 0.4% active; AID 624126, 2012;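 active = activation above its plate's cutoff, the mean activation of sample wells plus 3 SD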
CHRM5 PAM: human M5 muscarinic receptor positive allosteric modulators, primary screen, CHO-K1 cells, Fluo-8 calcium fluorescence. Muscarinic acetylcholine receptor M5 (Homo sapiens), P08912. CHO-K1 hM5, ACh EC20 PAM; 0% = ACh EC20, 100% = ACh EC100. activation, % at 3 µM. 360,000 tested, 0.3% active. AID 624038, 2012;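 active = activation above the run cutoff, the mean activation of all test compounds plus 3 SD, cut at about 18% in these data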
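system = human M5 receptor in CHO-K1 cells | reagent = EC20 acetylcholine as agonist stimulus | compound dosing = single-point, 3 µM nominal | incubation = Fluo-8 loading 80 min at 37 °C plus 30 min room temperature | detection = Fluo-8 calcium dye fluorescence, kinetic read | benchmarks = low control EC20 acetylcholine (0%), high control EC100 acetylcholine (100%)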
CHRM5 antagonist: human M5 muscarinic receptor antagonists, primary screen, CHO cells, Fluo-8 calcium fluorescence | 360,000 tested, 0.59% active | CHO-hM5 cells, ACh EC80 | AID 624040, 2012 | inhibition, % at 3 µM | Muscarinic acetylcholine receptor M5 (Homo sapiens), P08912;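 active = inhibition above a per-plate cutoff, the mean of that plate's test compounds plus 3 SD, cut at about 27% in these data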;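 note: 0% = acetylcholine EC80 with DMSO and 100% = DMSO without agonist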
* marks the source's active call; other numbers are inactive results. Only some compounds are listed: those with a hit (about 1.9% of all), similar ones and a draw of the others.

SMILES | M4 ag | M4 antag | M5 ag | CHRM4 PAM | CHRM5 PAM | CHRM5 antagonist
CN1C(=O)/C(=C/c2coc3ccc(O)cc3c2=O)SC1=S | 0.5 | -4.1 | 1.6 | 2.4 | -0.6 | 9.0
O=C(c1cccc(Br)c1)N1CCN(c2ccc(N3CCOCC3)nn2)CC1 | -0.1 | 16.6 | -4.5 | -5.9 | -5.5 | 3.0
CCCCc1ccc(S(=O)(=O)NC2CCS(=O)(=O)C2)cc1 (stereo not drawn) | 9.6 | 1.3 | 7.6 | -5.6 | 20.7* | 22.9
COc1cc(/C=C2\SC(=O)N(c3cccc(Cl)c3)C2=O)cc([N+](=O)[O-])c1O | -0.1 | -8.7 | 0.5 | 23.4* | 11.1 | -7.8
C#CCNC(=O)C1CCN(c2cc(C)nc(-c3ccccc3)n2)CC1 | 1.3 | 2.1 | 0.1 | -6.4 | -10.0 | 5.0
CCCC(=O)Nc1ccc2c(c1)nc1n2CCOC1 | 0.8 | 3.1 | 3.0 | 31.0* | 4.7 | -10.0
CCCCNC(=O)c1ccc(Cc2cn(C)c3ccccc23)nc1 | 0.6 | -9.1 | -0.5 | 7.2 | 0.7 | -7.6
CN(CC(=O)Nc1cccc(F)c1)C(=O)C1CCC(C(=O)N(C)CC(=O)Nc2cccc(F)c2)CC1 (stereo not drawn) | 2.3 | -10.3 | -2.9 | 5.9 | -2.1 | 9.7
Cc1ccc(C2/C(=C(\O)c3c(C)nc4c(C)cccn34)C(=O)C(=O)N2CCN(C)C)o1 (stereo not drawn) | 16.2 | -7.6 | 7.1 | -8.1 | -8.5 | 4.0
Cc1ccc(N2CN(CCc3ccccc3)CNC2=S)cc1 | 0.2 | -7.2 | 1.0 | 14.4* | 16.5 | -1.7
COc1ccc(-n2nc(C(=O)NCC(=O)NCCCN3CCC(C)CC3)c3ccccc3c2=O)cc1Cl | 0.4 | 13.9 | -4.1 | -13.3 | 0.5 | 0.0
CC1CCCN(Cc2csc(N)n2)C1 (stereo not drawn) | 0.6 | -10.1 | -0.9 | -5.6 | 2.9 | 7.4
CCOC(=O)CSc1nc(C)c(CC)c(C)c1C(N)=O | -0.1 | 2.5 | 1.5 | 1.5 | 1.4 | 3.2
Cc1ccc(NC(=O)Nc2cccc([N+](=O)[O-])c2)cc1F | 12.2 | 13.7 | 6.6 | -17.1 | -16.0 | 27.6*
COc1ccccc1N1CCN(C(=O)c2ccc(CS(=O)(=O)c3ccccc3OC)o2)CC1 | 13.9 | 3.0 | 33.5* | -10.1 | -16.0 | 6.6
Cc1ccc(S(=O)(=O)N2CCOC23CCN(S(=O)(=O)c2c(C)cc(C)cc2C)CC3)cc1 | 2.0 | -8.4 | -1.5 | -7.1 | -13.2 | 15.9
O=C1[C@@H]2Cc3c([nH]c4ccccc34)CN2C(=O)CN1CCCO | 0.2 | 1.3 | -1.5 | 6.4 | -2.1 | 5.9
Cc1oc(-c2ccccc2F)nc1CS(=O)CC(=O)NC1CCCC1 (stereo not drawn) | 0.6 | -2.4 | -2.3 | 4.7 | -1.6 | 4.6
CC(C)(C)OC(=O)CNC(=O)c1[nH]cnc1C(=O)NCCCCCNC(=O)OC(C)(C)C | 34.5* | 22.5 | 4.1 | -14.5 | -38.7 | 32.4*
CCCN1CCC(=O)N(CCSc2ccc(OC)cc2)CC1 | 5.4 | -13.8 | 2.7 | 0.3 | 18.6* | -9.8
CSCC[C@H](NC(=O)C1=NN(c2c(F)c(F)cc(F)c2F)C(=O)CC1)c1nc2ccccc2[nH]1 | 0.1 | -0.5 | 1.0 | -6.2 | -4.7 | 5.2
CC1CCCN(CCOc2ccc(Br)cc2)C1 (stereo not drawn) | 3.7 | -8.0 | -3.2 | 12.2 | -0.7 | 3.8
COc1ccc(OC)c(-c2cc(C(=O)N3CCN(c4ncccn4)CC3)c3ccccc3n2)c1 | 15.2 | 21.7 | 2.2 | -9.1 | -20.6 | 31.1*
COc1ccc(COc2ccccc2C(=O)NCc2ccccc2)cc1F | 13.9 | 19.3 | 4.2 | -14.6 | -18.8 | 27.7*
Cc1ccc(C)c(C(=O)CSc2n[nH]c(C(C)C)n2)c1 | 1.0 | -20.5 | -2.5 | 2.5 | 34.4* | -3.8
SMILES | M4 ag | M4 antag | M5 ag | CHRM4 PAM | CHRM5 PAM | CHRM5 antagonist
COc1ccccc1C(=O)CSc1ccccn1 | 9.9 | 11.7 | 0.2 | -11.2 | -15.8 | 27.2*
Cc1ccc(CNC(=O)C2=CCN(S(=O)(=O)c3ccc(C)cc3)CC2)cc1 | 6.3 | -3.9 | 0.1 | -5.9 | -10.0 | 3.7
NC(=O)CCN1CCN(CCOC2Cc3cc(Cl)ccc3Sc3ccccc32)CC1 (stereo not drawn) | 7.0 | 3.8 | -4.9 | -18.3 | -14.9 | 28.2*
CCc1sc(C(=O)N2CCN(c3ccc(F)cc3)CC2)cc1C | 3.1 | 4.4 | -0.7 | -1.0 | 4.0 | 4.1
CC(C)(C)c1ccccc1OCCN1CCCC1 | 0.8 | 31.8* | -6.4 | -32.1 | -13.4 | 11.4
CCOCc1nnc(NC(=O)c2cc(OC)c(OC)cc2[N+](=O)[O-])s1 | 2.0 | -3.4 | 3.1 | 21.8* | 10.4 | -15.2
CCOc1ccc(NS(=O)(=O)c2ccc(C(=O)NCCCN3CCCC3=O)cc2)cc1 | 1.5 | 3.9 | -2.2 | -5.2 | -6.8 | 12.1
C#CCOCCOCCOCCNc1nc(N2CCN(C(=O)Cn3cc(CCCN=C(N)N)nn3)CC2)nc(N2CCN(C(=O)[C@H](CCCCN)n3cc(CCCC)nn3)CC2)n1 | 0.8 | -15.7 | 0.6 | 5.8 | -1.3 | -1.1
CCN(Cc1cc2ccccc2[nH]c1=O)C(=O)C1CCCCC1 | 2.8 | 3.2 | 2.5 | -0.2 | -1.0 | 3.5
CSc1ccc(OC2(C)CCN(Cc3cc4ccccc4o3)C2)cc1 (stereo not drawn) | -0.5 | -4.7 | -0.9 | -0.1 | -5.3 | 1.5
Cc1ccsc1C(=O)NCC(C)(C)N1CCOCC1 | 0.2 | 0.8 | -7.8 | 5.0 | 21.6* | -10.3
CSc1ccc(CN2CCC(C(=O)NCc3ccc(C)cc3)CC2)cc1 | 4.3 | -11.8 | -2.9 | 7.9 | 6.6 | -6.9
CC(C)(C)C(c1nc2ccccc2[nH]1)n1c(-c2cccc(S(C)(=O)=O)c2)nc2ccccc21 (stereo not drawn) | 0.8 | -13.1 | 0.0 | -4.3 | -4.3 | -4.3
CCn1c(SCCN2CCCCC2)nnc1-c1ccc(S(=O)(=O)N2CCOCC2)cc1 | 0.2 | 32.7* | -16.5 | -16.9 | -1.6 | 12.0
O=C(COC(=O)CCC(=O)c1cccs1)Nc1cccc(S(=O)(=O)N2CCOCC2)c1 | 4.0 | -5.6 | -1.7 | -1.0 | -1.9 | -5.2

From PubChem BioAssay
